Measurements as given in ChEMBL document CHEMBL1135476, “Synthesis and structure-activity relationship study of potent trypanocidal thio semicarbazone inhibitors of the trypanosomal cysteine protease cruzain” (J Med Chem, 2002).
pIC50: −log10 of the molar value.

What was measured:
Cruzipain = Cruzipain (Trypanosoma cruzi, UniProt P25779); test: Inhibitory activity against Trypanosoma cruzi cathepsin L-like protease (cruzain) was determined using purified recombinant protein
In short: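 Purified recombinant cruzain (1 nM) preincubated 5 min at room temperature with inhibitor (20-50000 nM; seven concentrations) in 100 mM sodium acetate, 5 mM DTT, pH 5.50. DMSO 0.7% in assay. IC50 read graphically from linear portion of inhibition vs log[I], at least two points in linear range.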

Trypanosoma cruzi [1] = test: Trypanocidal activity in infected host cells; assay type: functional
In short: (§1)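 Irradiated (5000 rad) J774 macrophages were plated 24 h before infection with ~10^6 T. cruzi Y-strain trypomastigotes per well; the trypomastigotes came from BESM cell culture supernatants. Parasites were removed at 2 h, then compound was given at 10 μM (stocks 10 mM in DMSO) in RPMI-1640 with FCS at 37 °C, 5% CO2, refreshed every 48 h. DMSO blank served as control. Cultures were followed by phase microscopy for up to […], scoring intracellular cycle duration and host-cell survival and toxicity.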

Trypanosoma cruzi [2] = test: Tested for the trypanocidal property against infected host cells (Trypanosoma cruzi) using a cell culture assay.; assay type: functional; in short: as §1
Trypanosoma cruzi [3] = test: Tested for the trypanocidal property against infected host cells (Trypanosoma cruzi) using a cell culture assay; assay type: functional; in short: as §1

Chain of Cruzipain (P25779 whole entry): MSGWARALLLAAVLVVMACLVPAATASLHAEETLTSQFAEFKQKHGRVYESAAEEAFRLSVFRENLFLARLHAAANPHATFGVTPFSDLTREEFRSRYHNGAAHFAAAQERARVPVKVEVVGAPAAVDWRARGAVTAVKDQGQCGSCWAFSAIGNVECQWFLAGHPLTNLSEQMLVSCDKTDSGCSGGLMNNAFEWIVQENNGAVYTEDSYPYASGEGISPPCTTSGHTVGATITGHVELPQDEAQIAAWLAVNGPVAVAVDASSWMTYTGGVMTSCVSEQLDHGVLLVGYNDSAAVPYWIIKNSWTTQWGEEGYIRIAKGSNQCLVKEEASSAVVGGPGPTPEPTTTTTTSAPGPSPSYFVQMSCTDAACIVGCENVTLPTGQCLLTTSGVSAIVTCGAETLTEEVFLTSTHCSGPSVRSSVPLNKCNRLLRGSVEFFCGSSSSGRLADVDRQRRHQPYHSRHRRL

| SMILES | pIC50 (Cruzipain) | other results |
| --- | --- | --- |
| Cn1nc(C(F)(F)F)cc1-c1ccc(/C=N/N=C(/N)S)s1 | 5.15 |  |
| CC1CN(C(=N)S)N=C1c1cccc(Cl)c1 (stereo not drawn) | 6.64 | Cell survived (Trypanosoma cruzi [1]): >41 days |
| NC(=O)N/N=C/c1ccc(-c2ccc(Cl)cc2)o1 | < 5.00 |  |
| CC/C(=N\N=C(\N)S)c1ccc(Cl)cc1Cl | < 5.00 |  |
| N/C(S)=N/N=C/c1cccc(Cl)c1Cl | < 5.00 |  |
| N/C(S)=N/N=C/c1ccc(-c2cccc(Cl)c2)o1 | 6.85 |  |
| CC/C(=N\N=C(/S)NCc1ccco1)c1cccc(Br)c1 | < 5.00 |  |
| C/C(=N\N=C(\N)S)c1cccc(C(F)(F)F)c1 | 6.77 | Cell survived (Trypanosoma cruzi [1]): 15 days |
| CC/C(=N\N=C(/S)Nc1ccc(C(F)(F)F)cc1)c1cccc(Br)c1 (stereo in doubt; 5c) | 5.80 | Cell survived (Trypanosoma cruzi [1]): 5 days |
| CC/C(=N\N=C(\N)S)c1ccc(OC)cc1 | < 5.00 |  |
| N/C(S)=N/N=C/c1cc(C#Cc2ccccc2)cs1 | < 5.00 |  |
| CC/C(=N\NC(N)=O)c1cccc(C(F)(F)F)c1 | < 5.00 |  |
| N/C(S)=N/N=C/c1cccn1S(=O)(=O)c1ccccc1 | 5.55 |  |
| CC(C)/N=C(\S)N1CCC(c2cccc(Br)c2)=N1 | < 5.00 |  |
| CC1CN(C(=N)S)N=C1c1cccc(C(F)(F)F)c1 (stereo not drawn) | 7.40 | Cell survived (Trypanosoma cruzi [1]): >41 days |
| CC/C(=N\NC(N)=O)c1ccc(Cl)c(Cl)c1 | < 5.00 |  |
| C/C(=N\N=C(\N)S)c1ccccc1Br | 5.41 |  |
| CC/C(=N\N=C(\N)S)c1ccccc1 | < 5.00 |  |
| C/C(=N\N=C(\N)S)c1ccc(Br)s1 | 5.42 |  |
| N=C(S)N/N=C/c1ccccc1C(F)(F)F | < 5.00 |  |
| C/C(=N\NC(N)=O)c1cccc(Br)c1 | < 5.00 |  |
| CC/C(=N\N=C(\N)S)c1ccc(Br)cc1 | < 5.00 |  |
| N=C(S)N/N=C/c1cc(C(F)(F)F)cc(C(F)(F)F)c1 | 6.49 |  |
| COc1cccc(/C(C)=N/N=C(/N)S)c1 | < 5.00 |  |
| CC/C(=N\NC(N)=O)c1cccc(Cl)c1 | < 5.00 |  |
| C/C(=N\N=C(\N)S)c1ccc(Cl)c(Cl)c1 | 7.30 | Cell survived (Trypanosoma cruzi [1]): >41 days |

| SMILES | pIC50 (Cruzipain) | other results |
| --- | --- | --- |
| C/C(=N\NC(N)=O)c1cccc(Cl)c1 | < 5.00 |  |
| CC/C(=N\N=C(\N)S)c1cccc(C(F)(F)F)c1 | 7.30 | Cell survived (Trypanosoma cruzi [2]): >41 days |
| C/C(=N\NC(N)=O)c1ccc(Cl)c(Cl)c1 | < 5.00 |  |
| N/C(S)=N/N=C/c1ccc(-c2ccc(Cl)cc2)o1 | 6.52 | Cell survived (Trypanosoma cruzi [3]): 15 days |
| CC/C(=N\N=C(\N)S)c1cccc(Br)c1 |  | Cell survived (Trypanosoma cruzi [2]): >46 days |
| S=C(Nc1cccc(Cl)c1)N1CCC(c2cccc(Br)c2)=N1 | 6.00 | Cell survived (Trypanosoma cruzi [1]): 5 days |
| CC/N=C(\S)N/N=C(\CC)c1cccc(Br)c1 | < 5.00 |  |
| N=C(S)N/N=C/c1cccc(C(F)(F)F)c1 | 6.32 |  |
| S=C(Nc1ccccc1)N1CCC(c2cccc(Br)c2)=N1 | < 5.00 |  |
| COc1ccccc1-c1ccc(/C=N/N=C(/N)S)o1 | 6.55 | Cell survived (Trypanosoma cruzi [3]): 8 days |
| NC(=S)N1CCC(c2cccc(Br)c2)=N1 | 6.70 | Cell survived (Trypanosoma cruzi [1]): 5 days |
| C/C(=N\N=C(\N)S)c1ccc(N2CCOCC2)cc1 | < 5.00 |  |
| C/N=C(\S)N1CCC(c2cccc(Br)c2)=N1 | < 5.00 |  |
| CC/C(=N\N=C(\N)S)c1ccc(Cl)c(Cl)c1 | 7.70 | Cell survived (Trypanosoma cruzi [1]): 9 days |
| NC(=O)N/N=C/c1ccc(-c2cccc(Cl)c2)o1 | < 5.00 |  |
| NC(=O)N/N=C/c1ccc(-c2ccc(Br)cc2)o1 | < 5.00 |  |
| C/C(=N\N=C(\N)S)c1cc(C(F)(F)F)cc(C(F)(F)F)c1 | 7.22 | Cell survived (Trypanosoma cruzi [1]): 7 days |
| FC(F)(F)c1cccc(NC(=S)N2CCC(c3cccc(Cl)c3)=N2)c1 | 5.77 |  |
| CCC(NNC(N)=S)c1cccc(Br)c1 (stereo not drawn) | < 5.00 |  |
| CC/C(=N\N=C(\N)S)c1ccc2cc(OC)ccc2c1 | < 5.00 |  |
| N/C(S)=N/N=C/c1cccc(Br)c1 | 5.89 | Cell survived (Trypanosoma cruzi [1]): 8 days |
| CC/C(=N\NC(N)=O)c1cccc(Br)c1 | < 5.00 |  |
| CC/C(=N\N=C(\N)S)c1cccc(F)c1 | < 5.00 |  |
| C/C(=N\NC(N)=O)c1cccc(C(F)(F)F)c1 | < 5.00 |  |
| CN(C)c1ccc(/C=N/N=C(/N)S)c2ccccc12 | < 5.00 |  |
| C/C(=N\N=C(\N)S)c1ccc(Cl)s1 | 5.72 |  |

| SMILES | pIC50 (Cruzipain) | other results |
| --- | --- | --- |
| CC/C(=N\N=C(/S)NC(C)C)c1cccc(Br)c1 | < 5.00 |  |
| FC(F)(F)c1ccc(NC(=S)N2CCC(c3cccc(Br)c3)=N2)cc1 | < 5.00 |  |
| N/C(S)=N/N=C/c1ccc(Cl)c(Cl)c1 | 6.34 |  |
| S=C(NCCN1CCOCC1)N1CCC(c2cccc(Br)c2)=N1 | < 5.00 |  |
| CC/N=C(\S)N1CCC(c2cccc(Br)c2)=N1 | < 5.00 |  |
| N/C(S)=N/N=C/c1cc(Cl)cc(Cl)c1 | 6.25 |  |
| C/C(=N\N=C(\N)S)c1cccc(Br)c1 |  | Cell survived (Trypanosoma cruzi [1]): 22 days |
| C/C(=N\N=C(\N)S)c1ccccc1Cl | < 5.00 |  |
| CC/C(=N\N=C(/S)NCCN1CCNCC1)c1cccc(Br)c1 | < 5.00 |  |
| NC(=S)N1CCC(c2ccc(Cl)c(Cl)c2)=N1 | 7.22 | Cell survived (Trypanosoma cruzi [1]): >41 days |
| CC1CN(C(=N)S)N=C1c1ccc(Cl)c(Cl)c1 (stereo not drawn) | 7.15 | Cell survived (Trypanosoma cruzi [1]): 15 days |
| COc1ccc(/C=N/NC(N)=S)cc1O | < 5.00 |  |
| CC/C(=N\N=C(/S)Nc1ccc(C(F)(F)F)cc1)c1cccc(Br)c1 (stereo in doubt) | < 5.00 |  |
| NC(=S)N1CCC(c2cccc(Cl)c2)=N1 | 6.57 | Cell survived (Trypanosoma cruzi [1]): 5 days |
| NC(=S)N/N=C/c1ccc(-c2ccc(Br)cc2)o1 | 6.55 |  |
| N=C(S)N1CCC(c2cccc(C(F)(F)F)c2)=N1 | 7.10 | Cell survived (Trypanosoma cruzi [1]): 5 days |
| CCCCCCNC(=S)N1CCC(c2cccc(Br)c2)=N1 | 5.85 |  |
| CC/C(=N\N=C(\N)S)c1ccc(Cl)cc1 | < 5.00 |  |
| CC/C(=N\N=C(/S)Nc1ccccc1)c1cccc(Br)c1 | < 5.00 |  |
| CC/C(=N\N=C(\N)S)c1cccc(Cl)c1 | 6.66 | Cell survived (Trypanosoma cruzi [2]): 22 days |
| CC/C(=N\N=C(/S)NC)c1cccc(Br)c1 | < 5.00 |  |
| CC1CN(C(=N)S)N=C1c1cccc(Br)c1 (stereo not drawn) |  | Cell survived (Trypanosoma cruzi [1]): >22 days |
| S=C(NCc1ccco1)N1CCC(c2cccc(Br)c2)=N1 | < 5.00 |  |
| CC/C(=N\N=C(\N)S)c1cc(C(F)(F)F)cc(C(F)(F)F)c1 | 7.70 | Cell survived (Trypanosoma cruzi [1]): 20 days |
| CC/C(=N\NC(N)=O)c1cc(C(F)(F)F)cc(C(F)(F)F)c1 | < 5.00 |  |
| COc1ccc2ccccc2c1/C=N/N=C(/N)S | 6.25 | Cell survived (Trypanosoma cruzi [2]): 5 days |
